The subject of assay [1] is Trypanosoma brucei. The assay is described as follows: Trypanocidal activity against bloodstream form of Trypanosoma brucei assessed as inhibition of parasite growth. In kind it is functional, organism-based. The gist of the method: (§1)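 Bloodstream-form T. brucei were cultured in vitro at pH 7.4. Growth inhibition was expressed as IC50 and IC90, the concentrations that inhibit parasite growth by 50% and 90%. Values are the mean of triplicate experiments ± SEM.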

Assay [2] concerns Trypanosoma brucei. Briefly: Trypanocidal activity against bloodstream form of Trypanosoma brucei 221 assessed as inhibition of parasite growth incubated for 48 hrs followed by resazurin addition and measured after 16 hrs by resazurin assay. In kind it is functional, organism-based. The gist of the method: as §1
On the technique in general: Alamar Blue is a resazurin reagent that responds to reducing activity.

Consider `CCCC1(c2ccccc2)C(=O)N(CC(=O)NO)C(=O)CN1C` (stereo not drawn), for which the IC50 in the assay with Trypanosoma brucei [1] was 1770 nM. Consider `CC(C)C[C@@H]1NC2(CCCCCC2)C(=O)N(CC(=O)NO)C1=O`, for which the IC50 in the assay on Trypanosoma brucei [2] came out at 99 nM. Consider `CCCN1CC(=O)N(CC(=O)NO)C(=O)C1(C)c1ccccc1` (stereo not drawn), for which the IC50 with Trypanosoma brucei [1] was 470 nM. As for `CCCCN1CC(=O)N(CC(=O)NO)C(=O)C1(C)c1ccccc1` (stereo not drawn), the IC50 with Trypanosoma brucei [1] came to 630 nM. Same read-out and setting: the value for `CN1CC(=O)N(CC(=O)NO)C(=O)C1(C)c1ccccc1` (stereo not drawn) was 590 nM; that for `CC1(c2ccc([N+](=O)[O-])cc2)NCC(=O)N(CC(=O)NO)C1=O` (stereo not drawn) was 11700 nM; that for `CC1(c2ccc(F)cc2)NCC(=O)N(CC(=O)NO)C1=O` (stereo not drawn) was 19100 nM.

Turning to `CN1CC(=O)N(CC(=O)NO)C(=O)C1(C)c1ccc(F)cc1` (stereo not drawn), the IC50 in the assay on Trypanosoma brucei [1] was 8160 nM. For the compound `CN1CC(=O)N(CC(=O)NO)C(=O)C1(C)c1ccc([N+](=O)[O-])cc1` (stereo not drawn), the IC50 in the assay on Trypanosoma brucei [1] came to 1220 nM.

As for `CCCCC1(c2ccccc2)NCC(=O)N(CC(=O)NO)C1=O` (stereo not drawn), the IC50 in the assay with Trypanosoma brucei [1] came out at 1720 nM. Same read-out and setting: the value for `CC1(c2ccccc2)NCC(=O)N(CC(=O)NO)C1=O` (stereo not drawn) was 6970 nM.

As for `CCCC1(c2ccccc2)NCC(=O)N(CC(=O)NO)C1=O` (stereo not drawn), the IC50 in the assay on Trypanosoma brucei [1] is 7250 nM. For the compound `CCCCC1(c2ccccc2)C(=O)N(CC(=O)NO)C(=O)CN1C` (stereo not drawn), in the assay on Trypanosoma brucei [1], the IC50 came to 2650 nM.

By IC50 is commonly meant the concentration that inhibits the measured activity by half.

The values are drawn from ChEMBL document CHEMBL5584279, “New Lipophilic Hydroxamates as Promising Trypanocidal Agents: Design, Synthesis, SAR, and Conformational Behavior Studies” (ACS Med Chem Lett, 2024).
